ChEMBL document CHEMBL1129631, “Synthesis and evaluation of aryl-substituted N-(arylethyl)-N-methyl-2-(1-pyrrolidinyl)ethylamines and corresponding arylacetamides for sigma receptor affinity” (J Med Chem, 1996)

What was measured:
[1] = target: Sigma non-opioid intracellular receptor 1 (Cavia porcellus) (UniProt Q60492); assay: Relative affinity for sigma-1 compared to sigma-2 type receptors
Sigma 2 receptor = assay: Displacement of [3H]-DTG from Sigma opioid receptor type 2 in rat liver membrane; assay type: cell membranes
Summary of the method: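 Liver membranes from male Sprague-Dawley rats (160 μg protein) with 5 nM [3H]DTG plus 1 μM dextralorphan masking σ1 sites. Twelve ligand concentrations (0.05–10 000 nM or 0.5–100 000 nM), 50 mM Tris-HCl pH 8.0, 120 min, 25 °C. Nonspecific binding by 10 μM haloperidol. Filtration and counting. Ki from IC50 by Cheng–Prusoff; 2–3 experiments ± SEM.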

Sigma non-opioid intracellular receptor 1 (Cavia porcellus), sequence (Q60492 whole entry, looked up): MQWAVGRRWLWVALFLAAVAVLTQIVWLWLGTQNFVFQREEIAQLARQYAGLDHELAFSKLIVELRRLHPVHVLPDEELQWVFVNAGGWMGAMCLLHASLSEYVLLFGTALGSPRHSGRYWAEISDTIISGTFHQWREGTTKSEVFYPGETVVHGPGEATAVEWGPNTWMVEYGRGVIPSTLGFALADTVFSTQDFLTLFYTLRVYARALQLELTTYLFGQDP

Structure (SMILES)	Ratio [1]	Ki (Sigma 2 receptor)
CN(CCc1cccc(N)c1)CCN1CCCC1	0.26	2240 nM
COc1ccccc1CC(=O)N(C)CCN1CCCC1	–	3170 nM
CN(CCN1CCCC1)C(=O)Cc1ccccc1[N+](=O)[O-]	0.49	1490 nM
CN(CCc1ccccc1N)CCN1CCCC1	0.45	640 nM
COc1ccccc1CCN(C)CCN1CCCC1	0.11	144 nM
COc1cccc(CC(=O)N(C)CCN2CCCC2)c1	2.8	1110 nM
CN(CCc1ccc([N+](=O)[O-])cc1)CCN1CCCC1	0.07	62.7 nM
CN(CCc1cccc([N+](=O)[O-])c1)CCN1CCCC1	0.07	95.2 nM
CN(CCN1CCCC1)C(=O)Cc1cccc([N+](=O)[O-])c1	3	539 nM
COc1cccc(CCN(C)CCN2CCCC2)c1	0.11	209 nM
COc1ccc(CCN(C)CCN2CCCC2)cc1	0.12	256 nM
CN(CCc1ccccc1[N+](=O)[O-])CCN1CCCC1	0.02	311 nM
CN(CCc1ccc(N)cc1)CCN1CCCC1	0.28	974 nM
CN(CCN1CCCC1)C(=O)Cc1ccc([N+](=O)[O-])cc1	1.5	596 nM
COc1ccc(CC(=O)N(C)CCN2CCCC2)cc1	1.8	1220 nM
